Experimental findings from PubChem BioAssay are described below.

As usually defined, the inhibition is the relative decrease from the control value, in per cent.

Activity calls are given as the source filed them.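 The calls were made as follows, unless noted: active = visually confirmed hit in the image check and inhibition above 20%; inconclusive = visually confirmed hit but inhibition not above 20%; inactive = no visual hit in the image check.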

Assay [1] can be described thus: inhibitors of TNFa-induced NFkB p65 translocation, primary screen, imaging, HUVEC, MLSMR starter and 10KST1 sets (AID 438;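 active = inhibition above 20% together with a positive visual image hit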;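 also: compound added about 3h40 before a 20 min TNFalpha stimulation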;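 as to inhibition: signal is the nuclear over cytoplasmic p65 intensity ratio per well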). As to conditions: HUVEC TNFa-induced p65 nuclear translocation; cell count: measured here: nuclei count (cytotoxicity indicator), at 2.08 µM; inhibition: at 2 µM, stronger effect = higher value, 0% TNFa-plus-vehicle, 100% no-TNFa wells.
A short description of assay [2]: endothelial E-selectin expression blockers – imaging, HUVEC, immunofluorescence, MLSMR starter and 10KST1 sets, primary screen (AID 487).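 As to inhibition: signal is fraction of cell area covered by stained E-selectin grains.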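 As to nuclei count: 100% = median nuclei count of all wells on the same plate.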 The conditions noted are these: HUVEC TNFalpha-induced E-selectin immunofluorescence imaging, at 2 µM; inhibition: stronger effect = higher value; nuclei count: measured here: cell number, toxicity.
Assay [3] in a line: Primary imaging screen for DUSP6 inhibitors that restore phospho-Erk in transfected HeLa cells, chemical complementation (AID 609;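 active = compounds giving at least 50% inhibition in the cell-based MKP-3 phosphatase rescue imaging test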;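 as to inhibition: phospho-Erk level distribution per well compared with pooled transfected vehicle control wells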). As to conditions: HeLa MKP-3 transfected, phospho-Erk imaging KS statistic, at 10 µM, cells stimulated with TPA for 15 min.
Assay [4] deals with Dual specificity protein phosphatase 6 (Homo sapiens) (UniProt Q16828). The description is as above. The conditions noted are these: HeLa MKP-3 transfected, phospho-Erk imaging KS statistic; at 10 µM; stronger effect = higher value; cells stimulated with TPA for 15 min.
Dual specificity protein phosphatase 6 (Homo sapiens), sequence (Q16828 whole entry, looked up): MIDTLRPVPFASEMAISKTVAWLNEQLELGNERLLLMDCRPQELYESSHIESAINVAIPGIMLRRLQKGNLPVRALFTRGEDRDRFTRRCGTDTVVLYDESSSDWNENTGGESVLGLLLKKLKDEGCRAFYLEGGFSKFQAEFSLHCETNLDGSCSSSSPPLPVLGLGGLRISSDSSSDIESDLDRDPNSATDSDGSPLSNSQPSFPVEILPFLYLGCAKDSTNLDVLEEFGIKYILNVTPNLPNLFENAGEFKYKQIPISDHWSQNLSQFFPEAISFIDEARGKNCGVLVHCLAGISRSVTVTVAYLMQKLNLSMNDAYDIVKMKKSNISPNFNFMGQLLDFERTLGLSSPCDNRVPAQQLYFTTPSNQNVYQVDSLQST
Assay [5] has as its target Voltage-gated potassium channel subunit beta-2 (Rattus norvegicus) (UniProt P62483). Briefly: inhibitors of rat Kvbeta2 reductase activity – biochemical, NADPH fluorescence, primary screen (AID 622;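 active = fluorescence slope higher than the sample average by over 3 SD, cut at about -0.22 in these data, passing the limit was not always enough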;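 also: slope of raw intensity against log time taken from 70 to 1610 s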). The conditions noted are these: recombinant KvBeta, 4-cyanobenzaldehyde reduction, at 10 µM, stronger effect = higher value.
Assay [6] shares this target. Briefly: enhancers of rat Kvbeta2 NADPH turnover – biochemical, NADPH fluorescence, primary screen (AID 623;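 active = NADPH fluorescence slope more negative than the mean of all samples by about 3 SD, 99.7% confidence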;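 also: fluorescence intensity change per second fitted from 20 to 320 s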). The conditions noted are these: Recombinant KvBeta, NADPH fluorescence decrease slope, 10 min; at 10 µM; stronger effect = lower value.
The target in assay [7] is Alpha-2C adrenergic receptor (Homo sapiens) (UniProt P18825). Briefly: compounds altering alpha2C-coupled GIRK flux – cell-based, HEK293 alpha2C/GIRK1/2, thallium flux, primary screen (AID 624;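 active = fluorescence slope after compound addition differing from the mean of all screened samples at 99.7% confidence, in either direction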;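 also: slope of fluorescence ratio to pre-addition baseline per second over 15 to 24 s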). The conditions noted are these: thallium flux BTC fluorescence, at 10 µM, actives lie on both sides.
Alpha-2C adrenergic receptor (Homo sapiens), sequence (P18825 whole entry, looked up): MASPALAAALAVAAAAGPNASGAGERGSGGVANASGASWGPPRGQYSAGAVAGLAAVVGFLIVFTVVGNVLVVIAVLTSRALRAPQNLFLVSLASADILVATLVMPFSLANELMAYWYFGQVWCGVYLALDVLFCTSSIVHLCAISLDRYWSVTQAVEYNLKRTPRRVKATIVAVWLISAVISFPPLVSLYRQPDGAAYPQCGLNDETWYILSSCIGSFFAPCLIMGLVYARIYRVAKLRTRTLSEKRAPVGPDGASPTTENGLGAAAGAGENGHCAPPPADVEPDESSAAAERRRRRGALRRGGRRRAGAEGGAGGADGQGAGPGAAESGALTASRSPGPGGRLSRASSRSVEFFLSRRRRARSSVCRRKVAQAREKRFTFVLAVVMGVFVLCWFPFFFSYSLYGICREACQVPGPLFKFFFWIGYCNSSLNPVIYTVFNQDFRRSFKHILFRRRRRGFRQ
The nature of assay [8]: inhibitors of larval lipid processing in zebrafish, primary screen, whole organism, PED6 fluorescence, gall bladder and intestine (AID 686;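 active = a full or partial loss of lipid-probe fluorescence in the fish gall bladder, intestine or both, judged by eye; inactive = no fluorescence loss, or compound toxic to the fish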;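 also: larvae 5 to 7 days old with five fish per well; signal comes from phospholipase A2 cleavage of quenched PED6 carried via bile; overnight exposure to compound and PED6 before scoring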). As to conditions: Zebrafish larvae PED6 lipid processing, fluorescence scoring; screened at 20 µM (by protocol). In outline:
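system = live zebrafish larvae aged 5-7 days, whole organism | probe or stimulus = ingested quenched lipid PED6 at 100 nM | doses = 20 µM single dose | timing = overnight exposure | detection = fluorescence microscopy with visual scoring of gall bladder and intestine | read-out = visual per-well fluorescence inhibition score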

Assay [9] is described as follows: loss of swimming-algae plug formation – whole organism, Chlamydomonas reinhardtii, WT vs cilia-less mutant, absorbance, 96-well, primary screen (AID 463189;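 active = inhibition at or above 50% relative to wild type and mutant plate controls; inactive = inhibition below 50%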;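 also: 0% = wild type cc124 cells in DMSO and 100% = ciliumless bld1 mutant cells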). As to conditions: Chlamydomonas reinhardtii gravitaxis, OD600 absorbance, 2 days; at 10 µM; stronger effect = higher value.
Setting [10] is: measured here: cell density z-score.
Where [11] appears, read: measured here: nuclear c-Myc green intensity z-score.
The mark [12] stands for this setting: measured here: nuclear pErk red intensity z-score, stronger effect = higher value.

Voltage-gated potassium channel subunit beta-2 (Rattus norvegicus), sequence (P62483 whole entry, looked up): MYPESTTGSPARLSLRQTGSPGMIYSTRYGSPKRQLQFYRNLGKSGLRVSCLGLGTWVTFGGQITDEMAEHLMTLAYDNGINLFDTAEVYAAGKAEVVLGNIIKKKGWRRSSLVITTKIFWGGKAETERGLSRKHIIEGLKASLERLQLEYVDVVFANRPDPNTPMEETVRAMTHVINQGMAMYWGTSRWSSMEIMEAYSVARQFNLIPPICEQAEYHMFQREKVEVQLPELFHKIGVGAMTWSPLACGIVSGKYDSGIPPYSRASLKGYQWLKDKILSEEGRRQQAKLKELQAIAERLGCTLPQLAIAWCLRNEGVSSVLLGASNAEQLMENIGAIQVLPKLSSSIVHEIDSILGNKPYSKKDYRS

Take `Cn1c(=O)c2c(nc(NCc3ccc4c(c3)OCO4)n2Cc2ccc(F)cc2)n(C)c1=O`: the cell count in [1] worked out at 600. The inhibition in assay [1] is 3.1% (inactive); in assay [2], -39.4% (inactive); in assay [4], -2.91% (inactive); in assay [9], 2.97% (inactive). The nuclei count in assay [2] is 152%. Besides, the z-score is -0.468 in assay [3] (setting [10]), -0.0841 in assay [3] (setting [11]) and -0.555 in assay [3] (setting [12]). The fluorescence slope in [5] was -0.511 (inactive). Also, the NADPH fluorescence slope in assay [6] is -8.9e-05 (inactive). For the same compound, in assay [7], the slope was 0.00456 (inactive). The compound was classed as inactive in [8].
Take `O=C(CNC1C(=O)Nc2ccccc21)Sc1ccccc1` (centres undefined): in assay [1], the cell count was 636. The inhibition was -12.1% (inactive) in [1], -63.1% (inactive) in assay [2], 14.4% (inactive) in assay [4] and -11.8% (inactive) in assay [9]. Further, the nuclei count in [2] was determined as 118%. For the same compound, the z-score was 1.09 in [3] (setting [10]), -0.106 in assay [3] (setting [11]) and -0.738 in assay [3] (setting [12]). Also, the fluorescence slope in [5] is -0.383 (inactive). Also, in assay [6], the NADPH fluorescence slope was -1.8e-06 (inactive). Moreover, the slope in [7] was 0.00502 (inactive). The outcome in assay [8] was inactive.
For the compound `Nc1ccc2c(c1)N1CCN=C1S2`, the cell count in assay [1] worked out at 646. Further, the inhibition in assay [1] is -9.1% (inactive); in assay [2] it was -53.2% (inactive); in [4] it was -0.159% (inactive); in assay [9], 24% (inactive). In assay [2], this compound showed a nuclei count of 169%. Besides, the z-score in [3] (setting [10]) was 1.6; in assay [3] (setting [11]) it was -0.44; in assay [3] (setting [12]) it was 0.246. In addition, the fluorescence slope in assay [5] was -0.545 (inactive). Further, the NADPH fluorescence slope in [6] was -9.2e-05 (inactive). Moreover, in [7], the slope is 0.00512 (inactive). The call in assay [8] was inactive.
For the compound `Cc1sccc1C1C(C#N)=C(N)SC(N)=C1C#N`, the cell count in assay [1] turned out to be 693. Also, the inhibition in assay [1] is -19.1% (inactive); in [2], -22.1% (inactive); in assay [4] it was 16% (inactive); in [9], -2.96% (inactive). The nuclei count in [2] was determined as 167%. For the same compound, the values for the z-score in assay [3] (setting [10]), in [3] (setting [11]) and in assay [3] (setting [12]) were 0.12, -0.636 and 1.06, respectively. Also, the fluorescence slope in assay [5] was -0.345 (inactive). Also, the NADPH fluorescence slope in assay [6] is -2.2e-05 (inactive). For the same compound, in assay [7], the slope is 0.00967 (inactive). Besides, in assay [8], the compound was called inactive.
`CN1C(=S)SC(N(O)C(=O)Nc2ccccc2)C1(C)C` (centres undefined): the cell count in [1] worked out at 486. Moreover, the inhibition is 8.3% (inactive) in assay [1], -95.4% (inactive) in assay [2], 7.73% (inactive) in assay [4] and -9.05% (inactive) in assay [9]. The nuclei count in assay [2] stood at 168%. In addition, the figures for the z-score in assay [3] (setting [10]), in [3] (setting [11]) and in assay [3] (setting [12]) were 0.407, -0.73 and 0.0884, respectively. The fluorescence slope in assay [5] was -0.52 (inactive). Also, the NADPH fluorescence slope in [6] is -0.000109 (inactive). Also, in [7], the slope was 0.00576 (inactive). In addition, the result in assay [8] was inactive.
Take `COc1ccc(C2C(C#N)=C(N)Oc3n[nH]c(C)c32)cc1CSc1ccccn1` (centres undefined): the cell count in assay [1] amounted to 648. For the same compound, the inhibition in [1] was -1.9% (inactive); in [2] it was 9.1% (inactive); in assay [4] it was -5.62% (inactive); in assay [9], -9.39% (inactive). In addition, the nuclei count in assay [2] was 168%. Also, the z-score in assay [3] (setting [10]) is -0.678; in assay [3] (setting [11]), 1.17; in assay [3] (setting [12]), -0.733. Moreover, the fluorescence slope in assay [5] was -0.412 (inactive). The NADPH fluorescence slope in assay [6] was -3.1e-05 (inactive). Moreover, the slope in [7] is 0.00563 (inactive). Further, the compound was called inactive in assay [8].
Regarding `CCOc1ccc(CC2CC(=O)NC2=O)cc1` (centres undefined), the cell count in assay [1] worked out at 622. Further, the inhibition in assay [1] was 2.8% (inactive); in [2], -113% (inactive); in assay [4], -0.159% (inactive); in assay [9], 9.39% (inactive). The nuclei count in assay [2] is 185%. Further, the z-score was -0.992 in assay [3] (setting [10]), -0.148 in assay [3] (setting [11]) and 1.17 in assay [3] (setting [12]). Moreover, in assay [5], the fluorescence slope was -0.484 (inactive). In [6], the NADPH fluorescence slope was -9.9e-05 (inactive). In addition, the slope in assay [7] was 0.00492 (inactive). In addition, the call in assay [8] was inactive.
Regarding `Cn1nnnc1SCC(=O)NCC(=O)c1ccccc1`, the cell count in [1] came out at 527. Further, the inhibition in assay [1] is -4.5% (inactive); in assay [2], -74.2% (inactive); in [4], -7.01% (inactive); in assay [9], 10.2% (inactive). The compound further came in with a nuclei count in assay [2] of 146%. Also, the z-score in assay [3] (setting [10]) was 0.246; in [3] (setting [11]) it was -1.91; in assay [3] (setting [12]), 0.111. Moreover, the fluorescence slope in [5] was -0.527 (inactive). Besides, in [6], the NADPH fluorescence slope was -6.9e-05 (inactive). The slope in assay [7] was 0.00467 (inactive). Further, in [8], the compound was called inactive.
Take `C=C1c2cc(OC)ccc2NC(=O)N1CC`: in assay [1], the cell count amounted to 611. Besides, the inhibition is 0.3% (inactive) in [1], -36.5% (inactive) in [2], -4.7% (inactive) in assay [4] and 5.59% (inactive) in assay [9]. For the same compound, the nuclei count in assay [2] was 127%. Moreover, the results for the z-score in assay [3] (setting [10]), in [3] (setting [11]) and in assay [3] (setting [12]) were 0.269, 0.973 and -0.0863, respectively. Further, in assay [5], the fluorescence slope was -0.452 (inactive). Further, the NADPH fluorescence slope in [6] was -0.0002 (inactive). For the same compound, the slope in assay [7] was 0.00447 (inactive). Also, the result in assay [8] was inactive.
As for `C1CCCN(CCCCN2CCCCCC2)CC1`, the cell count in assay [1] amounted to 575. In addition, the inhibition in assay [1] was -1.5% (inactive); in assay [2], -211% (inactive); in [4] it was -5.89% (inactive); in assay [9], -11.5% (inactive). Besides, in assay [2], the nuclei count was 129%. In addition, the z-score in assay [3] (setting [10]) is -2.5; in assay [3] (setting [11]), 1.44; in assay [3] (setting [12]) it was -0.0614. Further, the fluorescence slope in [5] is -0.456 (inactive). For the same compound, the NADPH fluorescence slope in assay [6] is -0.000347 (inactive). Moreover, the slope in assay [7] is 0.00726 (inactive). In [8], the result was inactive.
In the case of `CN(C)c1ccc(C2C3C(=O)N(c4ccc(C(=O)O)cc4)C(=O)C3ON2c2ccccc2)cc1` (centres undefined), in assay [1], the cell count amounted to 491. Further, the inhibition in assay [1] was -9.3% (inactive); in assay [2] it was -30.7% (inactive); in assay [4] it was -13.3% (inactive); in [9] it was 13% (inactive). Also, in assay [2], the nuclei count is 148%. Besides, the z-score was -0.854 in assay [3] (setting [10]), -1.46 in assay [3] (setting [11]) and 0.576 in assay [3] (setting [12]). The fluorescence slope in [5] is -0.506 (inactive). In assay [6], the NADPH fluorescence slope was -3.3e-05 (inactive). Besides, the slope in assay [7] is 0.00498 (inactive). Also, in [8], the outcome was inactive.
Take `CCOC(=O)c1nc(N)c(C(=O)OCC)[nH]1`: the cell count in assay [1] is 405. For the same compound, the inhibition in assay [1] was 11.5% (inactive); in [2], -32.3% (inactive); in assay [4], 18.2% (inactive); in assay [9], -16% (inactive). For the same compound, the nuclei count in assay [2] is 94.7%. In addition, the z-score in assay [3] (setting [10]) was -0.517; in assay [3] (setting [11]) it was 1.59; in assay [3] (setting [12]), -0.341. Besides, in assay [5], the fluorescence slope was -0.47 (inactive). Moreover, the NADPH fluorescence slope in assay [6] is -7.9e-05 (inactive). The slope in [7] was 0.00468 (inactive). For the same compound, the outcome in assay [8] was inactive.
As for `CSC1=Nc2sc3c(c2C2=NCCN12)CC(C)(C)OC3`, in [1], the cell count came out at 540. Moreover, the inhibition in assay [1] is -10.5% (inactive); in [2], -3.3% (inactive); in [4], 3.66% (inactive); in assay [9], 64.3% (active). The nuclei count in [2] was found to be 176%. For the same compound, the z-score in assay [3] (setting [10]) is -0.539; in assay [3] (setting [11]), 0.758; in [3] (setting [12]), -0.378. For the same compound, in assay [5], the fluorescence slope is -0.508 (inactive). In addition, the NADPH fluorescence slope in assay [6] was -4.5e-05 (inactive). In addition, the slope in assay [7] is 0.00474 (inactive). The outcome in [8] was inactive.
